The subject of one data set is Streptococcus pyogenes. Nature of the data set: Antibacterial activity against Streptococcus pyogenes after 24 hrs by spectrophotometry. The class given is functional. The gist of the method:
(§1)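 Strains grown on nutrient agar at 37 °C for 24 h, suspended in normal saline with 0.05% Tween 20 to about […] cells/mL (0.5 McFarland). Broth microdilution per NCCLS in Mueller Hinton broth. Compounds dissolved in DMSO at 1 mg/mL (stock), serially two-fold diluted. Growth, drug and negative controls included. Incubation at 35 °C, moist and dark; MIC read spectrophotometrically at 24 h.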

Data set [1] concerns L929. Nature of the data set: Cytotoxicity against mouse L929 cells assessed as change in morphology at 0.09 ug/ml after 24 hrs by phase contrast microscopy. It is filed as cell-based. The note with it: l929, 24 h. The gist of the method: (§2)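 L929 fibroblasts in DMEM under 5% CO₂, switched to serum-free DMEM at 90% confluency, then exposed to compound for 24 h. Cells were fixed in the wells and stained with Giemsa for 30 min at 37 °C. Morphology was examined by phase contrast microscopy against untreated control cells.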

In data set [2] the test system is L929. Put plainly: Cytotoxicity against mouse L929 cells assessed as change in morphology at 50 ug/ml after 24 hrs by phase contrast microscopy. The class given is cell-based. Particulars: l929, 24 h. The procedure, abridged: as §2
Data set [3] deals with L929. Nature of the data set: Cytotoxicity against mouse L929 cells assessed as cell viability after 24 hrs by MTT assay. The class given is cell-based. Particulars: l929, 24 h. The procedure, abridged:
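Mouse fibroblast L929 cells seeded at 1 × 10³ cells per well in DMEM under humidified 5% CO₂. Medium switched to serum-free DMEM at 90% confluency (5 h). Cells exposed 24 h to a two-fold series ([…], then 12.5 down to 0.09). MTT read-out: absorbance at 570 minus 630 nm taken as the viability index.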

In data set [4] the test system is Staphylococcus aureus. Nature of the data set: Antibacterial activity against […] Staphylococcus aureus ATCC 25923 after 24 hrs by spectrophotometry. It is filed as functional. The note with it: ATCC 25923, 24 h. The gist of the method:
(§3)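 Strains grown on nutrient agar at 37 °C for 24 h, then suspended in normal saline with 0.05% Tween 20 at about […] cells/mL (0.5 McFarland). Broth microdilution in Mueller Hinton broth per NCCLS. DMSO stock 1 mg/mL diluted into broth, then two-fold serial dilutions. Plates incubated at 35 °C in a moist, dark chamber. MIC read spectrophotometrically at 24 h.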

For data set [5], the system named is Staphylococcus aureus. Nature of the data set: Antibacterial activity against methicillin resistant Staphylococcus aureus ATCC 70069 after 24 hrs by spectrophotometry. It is filed as functional. The note with it: ATCC 70069, 24 h. The procedure, abridged: as §3
The subject of data set [6] is Staphylococcus aureus. Put plainly: Antibacterial activity against […] Staphylococcus aureus ATCC 29213 after 24 hrs by spectrophotometry. The class given is functional. Particulars: ATCC 29213, 24 h. The gist of the method:
as §3

The test system of the next data set is Bacillus cereus. Put plainly: Antibacterial activity against Bacillus cereus MTCC 430 after 24 hrs by spectrophotometry. The class given is functional. The note with it: MTCC 430, 24 h. The procedure, abridged: as §1
The test system of another data set is Enterococcus faecalis. Nature of the data set: Antibacterial activity against Enterococcus faecalis MTCC439 after 24 hrs by spectrophotometry. It is filed as functional. Particulars: MTCC439, 24 h. The procedure, abridged: as §1
The next data set has as its system Klebsiella pneumoniae. Nature of the data set: Antibacterial activity against Klebsiella pneumoniae ATCC 27736 after 24 hrs by spectrophotometry. Particulars: ATCC 27736, 24 h. It is filed as functional. The procedure, abridged:
as §1

Converted amounts (≈) assume the structure as drawn.

As for `CC(=O)NC[C@H]1CN(c2ccc(N3CCN(CCn4c([N+](=O)[O-])cnc4C)CC3)c(F)c2)C(=O)O1`, the minimum inhibitory concentration (MIC) in the data set with Streptococcus pyogenes came out at 0.78 µg/mL (≈ 1.59 µM); in the data set with Staphylococcus aureus [4], 3.12 µg/mL (≈ 6.37 µM); in the data set with Staphylococcus aureus [5], 0.78 µg/mL (≈ 1.59 µM); in the data set with Staphylococcus aureus [6], 3.12 µg/mL (≈ 6.37 µM); with Bacillus cereus it was 0.097 µg/mL (≈ 0.198 µM); with Enterococcus faecalis, 3.12 µg/mL (≈ 6.37 µM). In the data set on Klebsiella pneumoniae, this compound showed an MIC of 0.78 µg/mL (≈ 1.59 µM). Further, the figures for the Activity result in the data set with L929 [1], in the data set with L929 [2] and in the data set on L929 [3] were “Non-toxic”, “Toxic” and “Toxic”, respectively.

For `CC(=O)NC[C@H]1CN(c2ccc(N3CCN(CCCn4c([N+](=O)[O-])cnc4C)CC3)c(F)c2)C(=O)O1`, the MIC stood at 1.56 µg/mL (≈ 3.1 µM) in the data set on Streptococcus pyogenes; 12.5 µg/mL (≈ 24.8 µM) in the data set on Staphylococcus aureus [4]; 6.25 µg/mL (≈ 12.4 µM) against Staphylococcus aureus [5]; 12.5 µg/mL (≈ 24.8 µM) with Staphylococcus aureus [6]; 6.25 µg/mL (≈ 12.4 µM) with Bacillus cereus; 12.5 µg/mL (≈ 24.8 µM) in the data set on Enterococcus faecalis. Moreover, in the data set with Klebsiella pneumoniae, inhibition of growth (MIC) required 1.56 µg/mL (≈ 3.1 µM).

Take `CC(=O)NC[C@H]1CN(c2ccc(N3CCN(CC(O)Cn4cnc([N+](=O)[O-])c4)CC3)c(F)c2)C(=O)O1` (stereo partly specified): the MIC was 3.12 µg/mL (≈ 6.17 µM) in the data set on Streptococcus pyogenes; 6.25 µg/mL (≈ 12.4 µM) with Staphylococcus aureus [4]; 6.25 µg/mL (≈ 12.4 µM) against Staphylococcus aureus [5]; 12.5 µg/mL (≈ 24.7 µM) in the data set on Staphylococcus aureus [6]; 3.12 µg/mL (≈ 6.17 µM) with Bacillus cereus; over 50 µg/mL in the data set on Klebsiella pneumoniae.

In the case of `CC(=O)NC[C@H]1CN(c2ccc(N3CCN(CCCn4cnc([N+](=O)[O-])c4)CC3)c(F)c2)C(=O)O1`, the MIC is 0.39 µg/mL (≈ 0.797 µM) against Streptococcus pyogenes; 0.78 µg/mL (≈ 1.59 µM) with Staphylococcus aureus [4]; 0.78 µg/mL (≈ 1.59 µM) in the data set with Staphylococcus aureus [5]; 0.78 µg/mL (≈ 1.59 µM) in the data set on Staphylococcus aureus [6]; 0.78 µg/mL (≈ 1.59 µM) with Bacillus cereus; 0.78 µg/mL (≈ 1.59 µM) in the data set with Enterococcus faecalis. In addition, inhibition of growth with Klebsiella pneumoniae (MIC) required 0.78 µg/mL (≈ 1.59 µM). Besides, the Activity entry in the data set with L929 [1] is on record as “Non-toxic”; in the data set with L929 [2] it was “Toxic”; in the data set on L929 [3], “Toxic”.

As for `CC(=O)NC[C@H]1CN(c2ccc(N3CCOCC3)c(F)c2)C(=O)O1` [LINEZOLID], the MIC in the data set on Streptococcus pyogenes worked out at 1.56 µg/mL (≈ 4.62 µM); against Staphylococcus aureus [4], 1.56 µg/mL (≈ 4.62 µM); in the data set with Staphylococcus aureus [5] it was 1.56 µg/mL (≈ 4.62 µM); in the data set on Staphylococcus aureus [6], 3.12 µg/mL (≈ 9.25 µM); against Bacillus cereus, 0.78 µg/mL (≈ 2.31 µM); against Enterococcus faecalis it was 3.12 µg/mL (≈ 9.25 µM). The same compound yielded an MIC against Klebsiella pneumoniae of 1.56 µg/mL (≈ 4.62 µM).

On to `CC(=O)NC[C@H]1CN(c2ccc(N3CCN(C(=O)Cn4cnc([N+](=O)[O-])c4)CC3)c(F)c2)C(=O)O1`, for which the MIC came out at 1.56 µg/mL (≈ 3.19 µM) with Streptococcus pyogenes; 12.5 µg/mL (≈ 25.5 µM) in the data set with Staphylococcus aureus [4]; 3.12 µg/mL (≈ 6.37 µM) against Staphylococcus aureus [5]; 12.5 µg/mL (≈ 25.5 µM) against Staphylococcus aureus [6]; 6.25 µg/mL (≈ 12.8 µM) in the data set on Bacillus cereus; 25 µg/mL (≈ 51.1 µM) in the data set with Enterococcus faecalis. Also, the MIC against Klebsiella pneumoniae was 25 µg/mL (≈ 51.1 µM).

For the compound `CN[C@H](CC(C)C)C(=O)N[C@H]1C(=O)N[C@@H](CC(N)=O)C(=O)N[C@H]2C(=O)N[C@H]3C(=O)N[C@H](C(=O)N[C@H](C(=O)O)c4cc(O)cc(O)c4-c4cc3ccc4O)[C@H](O)c3ccc(c(Cl)c3)Oc3cc2cc(c3O[C@@H]2O[C@H](CO)[C@@H](O)[C@H](O)[C@H]2O[C@H]2C[C@](C)(N)[C@H](O)[C@H](C)O2)Oc2ccc(cc2Cl)[C@H]1O` [VANCOMYCIN], the MIC with Streptococcus pyogenes amounted to 0.39 µg/mL (≈ 0.269 µM); against Staphylococcus aureus [4], 0.39 µg/mL (≈ 0.269 µM); in the data set on Staphylococcus aureus [5] it was 6.25 µg/mL (≈ 4.31 µM); in the data set on Staphylococcus aureus [6] it was 1.56 µg/mL (≈ 1.08 µM); against Bacillus cereus, 0.19 µg/mL (≈ 0.131 µM); against Enterococcus faecalis, 0.78 µg/mL (≈ 0.538 µM).

With `CC(=O)NC[C@H]1CN(c2ccc(N3CCN(CCCn4ccnc4[N+](=O)[O-])CC3)c(F)c2)C(=O)O1`, the MIC in the data set with Streptococcus pyogenes worked out at 0.78 µg/mL (≈ 1.59 µM); against Staphylococcus aureus [4] it was 6.25 µg/mL (≈ 12.8 µM); against Staphylococcus aureus [5], 6.25 µg/mL (≈ 12.8 µM); against Staphylococcus aureus [6], 12.5 µg/mL (≈ 25.5 µM); with Bacillus cereus, 6.25 µg/mL (≈ 12.8 µM); against Enterococcus faecalis, 12.5 µg/mL (≈ 25.5 µM). The MIC against Klebsiella pneumoniae came out at 0.78 µg/mL (≈ 1.59 µM).

`CC(=O)NC[C@H]1CN(c2ccc(N3CCN(CCn4ccnc4[N+](=O)[O-])CC3)c(F)c2)C(=O)O1`: the MIC against Streptococcus pyogenes is 0.78 µg/mL (≈ 1.64 µM); with Staphylococcus aureus [4], 12.5 µg/mL (≈ 26.3 µM); against Staphylococcus aureus [5], 6.25 µg/mL (≈ 13.1 µM); with Staphylococcus aureus [6], 12.5 µg/mL (≈ 26.3 µM); in the data set on Bacillus cereus, 0.78 µg/mL (≈ 1.64 µM); in the data set with Enterococcus faecalis, 25 µg/mL (≈ 52.6 µM). In the data set on Klebsiella pneumoniae, this compound showed an MIC of 25 µg/mL (≈ 52.6 µM).

On to `CC(=O)NC[C@H]1CN(c2ccc(N3CCN(C(=O)Cn4c([N+](=O)[O-])cnc4C)CC3)c(F)c2)C(=O)O1`, for which the MIC came to 1.56 µg/mL (≈ 3.1 µM) against Streptococcus pyogenes; 6.25 µg/mL (≈ 12.4 µM) with Staphylococcus aureus [4]; 6.25 µg/mL (≈ 12.4 µM) in the data set on Staphylococcus aureus [5]; 6.25 µg/mL (≈ 12.4 µM) in the data set with Staphylococcus aureus [6]; 1.56 µg/mL (≈ 3.1 µM) against Bacillus cereus; 6.25 µg/mL (≈ 12.4 µM) against Enterococcus faecalis. In the data set on Klebsiella pneumoniae, this compound had an MIC of 3.12 µg/mL (≈ 6.2 µM).

Turning to `CC(=O)NC[C@H]1CN(c2ccc(N3CCN(CC(O)Cn4c([N+](=O)[O-])cnc4C)CC3)c(F)c2)C(=O)O1` (stereo partly specified), the MIC in the data set with Streptococcus pyogenes amounted to 0.39 µg/mL (≈ 0.751 µM); in the data set with Staphylococcus aureus [4], 3.12 µg/mL (≈ 6.01 µM); in the data set on Staphylococcus aureus [5] it was 0.39 µg/mL (≈ 0.751 µM); in the data set on Staphylococcus aureus [6], 1.56 µg/mL (≈ 3 µM); in the data set with Bacillus cereus, 0.78 µg/mL (≈ 1.5 µM); in the data set on Enterococcus faecalis, 1.56 µg/mL (≈ 3 µM). The compound further displayed an MIC in the data set with Klebsiella pneumoniae of over 50 µg/mL.

The values are drawn from ChEMBL document CHEMBL1154728, “Synthesis of nitroimidazole derived oxazolidinones as antibacterial agents” (Eur J Med Chem, 2010).
